Bioassay records from PubChem BioAssay.
Rows were chosen to be rich in hits. Some 9.2% of all compounds tested hit in one or more screens of this group.
Fibroblast inh – blocks proliferation of human lung fibroblasts | viability, % at 10 µM | 85,000 compounds, 1.1% hits | LL 47 human lung fibroblast viability, ATP luminescence; hits give low values;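 active = viability at or below 50% in the single dose screen; inactive = viability above 50%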;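 note: compound exposure lasted 72 h before the ATP readout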
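Signal: luminescent ATP detection, CellTiter-Glo; assay system: LL 47 human lung fibroblasts; input: 1,150 cells/well; incubation: overnight cell rest, 72 h compound treatment at 37 °C; measure: % viability versus median cells-only luminescence; medium: IMEM growth medium with 15% fetal bovine serum; dosing: compound addition at 0.1% DMSO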
ERa coact inh – ER-alpha (human) coactivator binding inhibition; inhibition, % at 25.6 µM; TR-FRET ER-alpha LBD / SRC-1 peptide, estradiol-bound; 86,000 compounds, 1.7% hits; AID 629; in the data active = inhibition above about 50%
Target sequence (P03372 whole entry, looked up, the tested form may be a part): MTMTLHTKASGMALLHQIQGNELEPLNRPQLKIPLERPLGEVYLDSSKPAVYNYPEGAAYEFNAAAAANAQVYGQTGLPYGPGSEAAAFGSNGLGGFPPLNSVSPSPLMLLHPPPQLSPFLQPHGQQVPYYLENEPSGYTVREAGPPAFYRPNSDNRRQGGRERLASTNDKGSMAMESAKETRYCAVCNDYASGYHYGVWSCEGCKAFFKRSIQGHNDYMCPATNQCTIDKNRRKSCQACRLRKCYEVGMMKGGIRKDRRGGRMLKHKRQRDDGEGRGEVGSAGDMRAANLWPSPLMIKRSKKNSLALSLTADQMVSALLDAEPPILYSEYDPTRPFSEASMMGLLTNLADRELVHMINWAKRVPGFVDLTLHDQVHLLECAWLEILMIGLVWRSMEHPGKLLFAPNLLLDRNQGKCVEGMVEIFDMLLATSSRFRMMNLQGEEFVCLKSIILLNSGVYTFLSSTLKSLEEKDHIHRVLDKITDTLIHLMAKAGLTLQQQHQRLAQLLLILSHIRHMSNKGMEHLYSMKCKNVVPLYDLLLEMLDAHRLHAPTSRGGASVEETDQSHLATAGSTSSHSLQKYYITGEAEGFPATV
ERa SRC1 pot – ER-alpha (human) coactivator binding potentiation | coactivator binding (% of control), % at 25.6 µM | 86,000 compounds, 1.3% hits | TR-FRET ERalpha-LBD/SRC-Cy5 coactivator binding, 2 h; 100 = basal binding, no effect | P03372 | AID 639; in the data active = activity above about 200%;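 note: binding measured in presence of low estradiol as agonist stimulus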
ERb SRC1 inh – blocks coactivator binding to human estrogen receptor beta | inhibition, % at 25.6 µM | TR-FRET ER-beta LBD / SRC1-Cy5 peptide binding; receptor agonist-loaded with 1 µM estradiol | 86,000 compounds, 1.3% hits;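 active = compounds whose percent inhibition of the receptor-coactivator binding signal exceeds about 50% in the single-dose screen, limit read from the data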
HUVEC prolif 384 – inhibitors of human endothelial cell proliferation. 86,000 compounds, 1.1% hits. HUVEC proliferation, CellTiter-Glo luminescence, 72 h; hits give low values. viability, % at 10 µM (by protocol). AID 648;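 active = viability at or below 30%; inactive = viability above 30%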
H69AR inhibit – growth inhibitors of human H69AR lung tumor cells; H69AR lung tumor viability, ATP luminescence, 72 h; hits give low values; viability, % at 10 µM; 85,000 compounds, 6% hits; AID 598;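 active = viability at or below 40%; inactive = viability above 40%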;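 note: multidrug resistant small cell line overexpressing MRP-1 efflux transporter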
Large screens that a line does not name were inactive; [ ] = dose if it differs, or a comment.

CCC(C)(C)C1CCc2c(sc(NC(=O)c3ccoc3C)c2C(N)=O)C1 (configuration not stated)	H69AR inhibit 14
O=C(CCn1c(=S)[nH]c2cc3c(cc2c1=O)OCO3)N1CCN(C2CCCCC2)CC1	none
Cc1ccc2c(SCC(=O)NCc3ccco3)nc(-c3ccc(F)cc3)nc2c1	none
Cc1cc(-c2n[nH]c(=S)o2)c(C)n1-c1ccccc1	H69AR inhibit 38
CCCC1=C(C(=O)OCC)C(c2cccs2)C(C#N)=C(N)O1 (configuration not stated)	none
COc1ccc(CCNC(=O)c2n[nH]c(=O)c3ccccc23)cc1	none
COc1ccc(C2CC(=O)N3CN(c4ccccc4F)CSC3=C2C#N)cc1OC (configuration not stated)	none
N/C(Cc1ccc(Cl)cc1)=N\OC(=O)c1cccc2ccccc12	HUVEC prolif 384 1.4, H69AR inhibit -0.4
c1cc(-c2nc3ccccc3o2)nc(-c2nc3ccccc3o2)c1	ERa SRC1 pot 248
COc1cccc(C(=O)Nc2ncc3c(n2)CC(c2ccc(OC)cc2OC)CC3=O)c1 (configuration not stated)	H69AR inhibit 18
Cc1cc(NC(=O)C2CCCC2)n(-c2nc3ccccc3[nH]2)n1	none
COc1ccc(O)c(-c2cc(C(F)(F)C(F)F)nc(-c3ccccc3)n2)c1	H69AR inhibit 34
CCCC1(c2ccccc2)NC(=O)N(CC(=O)Nc2sc(-c3ccccc3)cc2C(=O)OCC)C1=O (configuration not stated)	Fibroblast inh 22, HUVEC prolif 384 22, H69AR inhibit 34
COc1ccc(C(=O)N(Cc2ccco2)Cc2cc3cc(C)ccc3[nH]c2=O)cc1OC	none
C/C(N)=C(/C#N)C(=O)CSc1nnc(Nc2ccccc2C)s1	ERa coact inh 51[fluorescence artefact?], ERb SRC1 inh 65
COc1ccc(C2=Nn3c(nnc3-c3cccnc3)SC2)cc1	ERb SRC1 inh 58[fluorescence artefact?]
COc1cccc(-c2ccc(-c3noc(-c4cccs4)n3)c(OC)n2)c1	ERa SRC1 pot 310[fluorescence artefact?]
COCCCNc1c2c3c(cccc3[nH]c1=O)C(=O)c1ccccc1-2	H69AR inhibit 18
COc1ccc(-n2c(C)cc(C(=O)CSc3nnc(-c4ccoc4C)n3C)c2C)cc1	none
O=C(Cc1ccccc1)Nc1nc(=O)c2ccccc2s1	none
Clc1ccc(-c2nn3c(-c4ccncc4)nnc3s2)c(Cl)c1	ERa SRC1 pot 330
Cn1ncc(N=Cc2ccc([N+](=O)[O-])cc2)c1C(=O)N1CCOCC1	none
CC1(C)CC(=O)c2cc(C(=O)O)c(=O)n(-c3ccccc3)c2C1	none
COc1ccc(C2CC(c3cccs3)=Nc3ccccc3S2)cc1 (configuration not stated)	H69AR inhibit 17.4
COCCCNc1nc2c([nH]1)c(=O)[nH]c(=O)n2C	ERb SRC1 inh 52
CCCC(=O)N1CCN(c2ccc(C(=O)c3ccc(OC)c(Br)c3)cc2F)CC1	none
O=c1c2c3nc4ccccc4nc3n(/N=C/c3cccs3)c2ncn1-c1ccccc1	H69AR inhibit 30
COc1cc(CNc2ccccc2SC)ccc1O	H69AR inhibit 27 (no result: Fibroblast inh)
CCCn1c(N2CCN(CC(=O)NCc3cccs3)CC2)nc2ccccc21	H69AR inhibit 38
Nc1c(S(=O)(=O)c2cccc(Cl)c2)c2nc3ccccc3nc2n1/N=C/c1ccc(O)c(O)c1	Fibroblast inh 14, HUVEC prolif 384 6.0, H69AR inhibit 1.3
Cc1cc(C)c(C(=O)C2OC(=O)C(C)(C)C(=O)C2(C)C)c(C)c1 (configuration not stated)	none
Cc1cc(NC(=O)c2cncc(Br)c2)n(-c2ccccn2)n1	ERa SRC1 pot 294.0, H69AR inhibit 37.0
CC1(C)CC(=O)C2=C(C1)OC(N)=C(C#N)C2C#Cc1ccccc1 (configuration not stated)	H69AR inhibit 1.7
CCCCCC(C)NC(=O)c1ccoc1C (configuration not stated)	none
CCc1nc(N)c(C#N)c(-c2ccncc2)c1C	none
CC1CC(C)CN(S(=O)(=O)c2ccc(C(=O)N3CCN(c4ccccc4)CC3)cc2)C1 (configuration not stated)	none
COc1ccc(C(=O)Nc2cc(-c3nn4c(C)nnc4s3)ccc2C)cc1	none
CCC1CCc2c(sc(NC(=O)c3ccoc3C)c2C(N)=O)C1 (configuration not stated)	H69AR inhibit 35
COC(=O)C1=C(C(=O)OC)SC(=C2C(=S)C(C)(C)N(C(=O)CC(C)C)c3ccccc32)S1	H69AR inhibit 17
Cc1ccc(Cl)cc1N1CCN(Cc2nc3c(c(=O)[nH]c(=O)n3C)n2Cc2ccccc2F)CC1	H69AR inhibit 18.8
COc1cc(-n2c(=O)c3ccccc3n(Cc3ccccc3)c2=O)cc(OC)c1OC	none
CC1CCc2cc(F)ccc2N1C(=O)c1ccc2c(c1)OCO2 (configuration not stated)	none
COc1ccc(-c2cc(C(=O)Nc3c(C)nn(Cc4ccccc4Cl)c3C)no2)cc1OC	H69AR inhibit 20
OCCSc1c(F)c(SCCO)c(SCCO)c(F)c1SCCO	none
c1cc2c3c(cccc3c1)C(N1CCN(C3=Nc4cccc5cccc3c45)CC1)=N2	ERa SRC1 pot 203[fluorescence artefact?], H69AR inhibit 7.7
COc1cc(C)nc(N(C)S(=O)(=O)c2ccccc2Cl)n1	none
CCOC(=O)C1=CSC2=NS(=O)(=O)CCN12	none
O=S(=O)(Cc1ccc(Cl)cc1)N1CCCC1	none
Cc1ccccc1Cn1c(CN2CCc3ccccc3C2)nc2c1c(=O)n(C)c(=O)n2C	ERb SRC1 inh 96.8[fluorescence artefact?]
C=CCC(Nc1ccccc1)C12C=CC(O1)C(C(=O)OC)=C2C(=O)OC (configuration not stated)	Fibroblast inh 3.1, H69AR inhibit 1.0
Cc1ccc(Cn2nnc3c(=O)n(CC(=O)NCc4ccc5c(c4)OCO5)cnc32)cc1	H69AR inhibit 39
CC(C)(C)c1ccc(C(=O)NCCC(=O)N2CCN(c3ncccn3)CC2)cc1	none
N#Cc1ccc(N=c2ssnc2Cl)cc1	H69AR inhibit 2.6
O=C(Cc1c(F)cccc1Cl)Nc1ccncc1	none
Cc1ccc(C)c(-c2nc3ccc(N)cc3[nH]2)c1	none
Cc1ccc(CSc2nnc(-c3ccc4c(c3)OCO4)o2)cc1	none
c1cc2c3c(cccc3c1)NC1(CCCCC1)N2	none
CCN(CC)c1ccc(Nc2nc(N3CCOCC3)c3ccccc3n2)cc1	H69AR inhibit 32
COCCCNC(=O)c1ccc(Cn2c(=O)[nH]c3ccccc3c2=O)cc1	H69AR inhibit 22.6
COc1ccccc1NC(=O)CN(C)S(=O)(=O)c1ccc(F)cc1	none
Cc1sc2nc(C3CC3)nc(SCC(=O)NCc3ccco3)c2c1C	none
C=CCn1c(=O)n(CCOC)c(=O)c2sc3ccccc3c21	none
